Laboratory results taken from ChEMBL document CHEMBL4732167, “Structure based design, synthesis, and biological evaluation of imidazole derivatives targeting dihydropteroate synthase enzyme” (Bioorg Med Chem Lett, 2021).
≈ marks a conversion by molar mass, not a printed value.

System: not listed separately
Experiment: Antioxidant activity assessed as hydrogen peroxide radical scavenging activity at 25 ug/ml (reference value: 23.6 to 43.1 %)
Format: functional
Conditions: dose 25.0 µg/ml
How it was run: (§1)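 Hydrogen peroxide scavenging was measured across a compound series of 0, 25, 50, 75 and 100 µg/ml.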

SMILES | Activity
CC(=O)c1c(C)nc(SCC(=O)Nc2ccc(OC(=O)c3cccs3)cc2)n1-c1ccc(F)cc1 | 48.6%

System: Plasmodium falciparum
Experiment: Antimalarial activity against Plasmodium falciparum assessed as parasite growth inhibition
Format: functional, organism-based
Conditions: not given

SMILES | IC50
CC(=O)c1c(C)nc(SCC(=O)Nc2ccc(OC(=O)c3cccs3)cc2)n1-c1ccc(F)cc1 | 1.14 µg/mL (≈ 2.24 µM)

System: Mycobacterium tuberculosis
Experiment: Antibacterial activity against Mycobacterium tuberculosis H37Rv assessed as bacterial growth inhibition
Format: functional
Conditions: not given

SMILES | MIC
CC(=O)c1c(C)nc(SCC(=O)Nc2ccc(OC(=O)c3cccs3)cc2)n1-c1ccc(F)cc1 | 100 µg/mL (≈ 196 µM)

System: not listed separately
Experiment: Antioxidant activity assessed as hydrogen peroxide radical scavenging activity at 75 ug/ml (reference value: 23.6 to 43.1 %)
Format: functional
Conditions: dose 75.0 µg/ml
How it was run: as §1

SMILES | Activity
CC(=O)c1c(C)nc(SCC(=O)Nc2ccc(OC(=O)c3cccs3)cc2)n1-c1ccc(F)cc1 | 67.6%

System: Pseudomonas aeruginosa
Experiment: Antibacterial activity against Pseudomonas aeruginosa MTCC 1688 assessed as bacterial growth inhibition
Format: functional
Conditions: not given

SMILES | MIC
CC(=O)c1c(C)nc(SCC(=O)Nc2ccc(OC(=O)c3cccs3)cc2)n1-c1ccc(F)cc1 | 62.5 µg/mL (≈ 123 µM)

System: not listed separately
Experiment: Antioxidant activity assessed as DPPH radical scavenging activity at 25 ug/ml (reference value: 22 to 40.2 %)
Format: functional
Conditions: dose 25.0 µg/ml
How it was run: (§2)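 DPPH radical scavenging was measured at 0, 25, 50, 75 and 100 µg/ml of each compound. Ascorbic acid was the reference.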

SMILES | Activity
CC(=O)c1c(C)nc(SCC(=O)Nc2ccc(OC(=O)c3cccs3)cc2)n1-c1ccc(F)cc1 | 44.3%

System: Escherichia coli
Experiment: Antibacterial activity against Escherichia coli MTCC 443 assessed as bacterial growth inhibition
Format: functional
Conditions: not given

SMILES | MIC
CC(=O)c1c(C)nc(SCC(=O)Nc2ccc(OC(=O)c3cccs3)cc2)n1-c1ccc(F)cc1 | 100 µg/mL (≈ 196 µM)

System: Streptococcus pyogenes
Experiment: Antibacterial activity against Streptococcus pyogenes MTCC 442 assessed as bacterial growth inhibition
Format: functional
Conditions: not given

SMILES | MIC
CC(=O)c1c(C)nc(SCC(=O)Nc2ccc(OC(=O)c3cccs3)cc2)n1-c1ccc(F)cc1 | 125 µg/mL (≈ 245 µM)

System: Staphylococcus aureus
Experiment: Antibacterial activity against Staphylococcus aureus MTCC 96 assessed as bacterial growth inhibition
Format: functional
Conditions: not given

SMILES | MIC
CC(=O)c1c(C)nc(SCC(=O)Nc2ccc(OC(=O)c3cccs3)cc2)n1-c1ccc(F)cc1 | 125 µg/mL (≈ 245 µM)

System: not listed separately
Experiment: Antioxidant activity assessed as nitric oxide radical scavenging activity at 100 ug/ml (reference value: 25.8 to 41.6 %)
Format: functional
Conditions: dose 100.0 µg/ml
How it was run: (§3)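 Nitric oxide radical scavenging was tested at 0, 25, 50, 75 and 100 µg/ml of compound.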

SMILES | Activity
CC(=O)c1c(C)nc(SCC(=O)Nc2ccc(OC(=O)c3cccs3)cc2)n1-c1ccc(F)cc1 | 89.1%

System: Enterococcus
Experiment: Antibacterial activity against vancomycin-resistant Enterococcus assessed as inhibition of bacterial growth
Format: functional
Conditions: not given
How it was run: (§4)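 Growth inhibition of the drug-resistant strain was read out as the minimum inhibitory concentration (MIC), reported in µg/mL. The same protocol was also run on an ESBL strain.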

SMILES | MIC
CC(=O)c1c(C)nc(SCC(=O)Nc2ccc(OC(=O)c3cccs3)cc2)n1-c1ccc(F)cc1 | 125 µg/mL (≈ 245 µM)

System: Bacteria
Experiment: Antibacterial activity against ESBL-producing bacteria assessed as bacterial growth inhibition
Format: functional
Conditions: not given
How it was run: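 Values are minimum inhibitory concentrations (MIC) in µg/mL, determined at an outside microbiology laboratory.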

SMILES | MIC
CC(=O)c1c(C)nc(SCC(=O)Nc2ccc(OC(=O)c3cccs3)cc2)n1-c1ccc(F)cc1 | 125 µg/mL (≈ 245 µM)

System: not listed separately
Experiment: Antioxidant activity assessed as nitric oxide radical scavenging activity at 25 ug/ml (reference value: 25.8 to 41.6 %)
Format: functional
Conditions: dose 25.0 µg/ml
How it was run: as §3

SMILES | Activity
CC(=O)c1c(C)nc(SCC(=O)Nc2ccc(OC(=O)c3cccs3)cc2)n1-c1ccc(F)cc1 | 50.6%

System: Candida albicans
Experiment: Antifungal activity against Candida albicans MTCC 227 assessed as fungal growth inhibition
Format: functional
Conditions: not given

SMILES | MFC
CC(=O)c1c(C)nc(SCC(=O)Nc2ccc(OC(=O)c3cccs3)cc2)n1-c1ccc(F)cc1 | 500 µg/mL (≈ 981 µM)

System: not listed separately
Experiment: Antioxidant activity assessed as nitric oxide radical scavenging activity at 50 ug/ml (reference value: 25.8 to 41.6 %)
Format: functional
Conditions: dose 50.0 µg/ml
How it was run: as §3

SMILES | Activity
CC(=O)c1c(C)nc(SCC(=O)Nc2ccc(OC(=O)c3cccs3)cc2)n1-c1ccc(F)cc1 | 59.3%

System: not listed separately
Experiment: Antioxidant activity assessed as hydrogen peroxide radical scavenging activity at 50 ug/ml (reference value: 23.6 to 43.1 %)
Format: functional
Conditions: dose 50.0 µg/ml
How it was run: as §1

SMILES | Activity
CC(=O)c1c(C)nc(SCC(=O)Nc2ccc(OC(=O)c3cccs3)cc2)n1-c1ccc(F)cc1 | 59.3%

System: not listed separately
Experiment: Antioxidant activity assessed as nitric oxide radical scavenging activity at 75 ug/ml (reference value: 25.8 to 41.6 %)
Format: functional
Conditions: dose 75.0 µg/ml
How it was run: as §3

SMILES | Activity
CC(=O)c1c(C)nc(SCC(=O)Nc2ccc(OC(=O)c3cccs3)cc2)n1-c1ccc(F)cc1 | 79.5%

System: not listed separately
Experiment: Antioxidant activity assessed as hydrogen peroxide radical scavenging activity at 100 ug/ml (reference value: 23.6 to 43.1 %)
Format: functional
Conditions: dose 100.0 µg/ml
How it was run: as §1

SMILES | Activity
CC(=O)c1c(C)nc(SCC(=O)Nc2ccc(OC(=O)c3cccs3)cc2)n1-c1ccc(F)cc1 | 79.6%

System: Aspergillus clavatus
Experiment: Antifungal activity against Aspergillus clavatus MTCC 1323 assessed as fungal growth inhibition
Format: functional
Conditions: not given

SMILES | MFC
CC(=O)c1c(C)nc(SCC(=O)Nc2ccc(OC(=O)c3cccs3)cc2)n1-c1ccc(F)cc1 | 250 µg/mL (≈ 491 µM)

System: Aspergillus niger
Experiment: Antifungal activity against Aspergillus niger MTCC 282 assessed as fungal growth inhibition
Format: functional
Conditions: not given

SMILES | MFC
CC(=O)c1c(C)nc(SCC(=O)Nc2ccc(OC(=O)c3cccs3)cc2)n1-c1ccc(F)cc1 | 500 µg/mL (≈ 981 µM)

System: not listed separately
Experiment: Antioxidant activity assessed as DPPH radical scavenging activity at 100 dilution
Format: functional
Conditions: not given

SMILES | Activity
CC(=O)c1c(C)nc(SCC(=O)Nc2ccc(OC(=O)c3cccs3)cc2)n1-c1ccc(F)cc1 | 89.6%

System: not listed separately
Experiment: Antioxidant activity assessed as DPPH radical scavenging activity at 50 ug/ml (reference value: 22 to 40.2 %)
Format: functional
Conditions: dose 50.0 µg/ml
How it was run: as §2

SMILES | Activity
CC(=O)c1c(C)nc(SCC(=O)Nc2ccc(OC(=O)c3cccs3)cc2)n1-c1ccc(F)cc1 | 51.4%

System: not listed separately
Experiment: Antioxidant activity assessed as DPPH radical scavenging activity at 75 ug/ml (reference value: 22 to 40.2 %)
Format: functional
Conditions: dose 75.0 µg/ml
How it was run: as §2

SMILES | Activity
CC(=O)c1c(C)nc(SCC(=O)Nc2ccc(OC(=O)c3cccs3)cc2)n1-c1ccc(F)cc1 | 65.4%

System: not listed separately
Experiment: Antioxidant activity assessed as DPPH radical scavenging activity at 100 ug/ml (reference value: 22 to 40.2 %)
Format: functional
Conditions: dose 100.0 µg/ml
How it was run: as §2

SMILES | Activity
CC(=O)c1c(C)nc(SCC(=O)Nc2ccc(OC(=O)c3cccs3)cc2)n1-c1ccc(F)cc1 | 89.6%

System: Staphylococcus aureus
Experiment: Antibacterial activity against methicillin-resistant Staphylococcus aureus assessed as inhibition of bacterial growth
Format: functional
Conditions: not given
How it was run: as §4

SMILES | MIC
CC(=O)c1c(C)nc(SCC(=O)Nc2ccc(OC(=O)c3cccs3)cc2)n1-c1ccc(F)cc1 | 250 µg/mL (≈ 491 µM)
